The source made the active and inactive calls.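 How the source made its calls: active means inhibition of 50% or more of probe labeling of the enzyme band; inactive means inhibition below 50%.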

Diacylglycerol lipase-beta (Mus musculus), sequence (Q91WC9 whole entry, looked up): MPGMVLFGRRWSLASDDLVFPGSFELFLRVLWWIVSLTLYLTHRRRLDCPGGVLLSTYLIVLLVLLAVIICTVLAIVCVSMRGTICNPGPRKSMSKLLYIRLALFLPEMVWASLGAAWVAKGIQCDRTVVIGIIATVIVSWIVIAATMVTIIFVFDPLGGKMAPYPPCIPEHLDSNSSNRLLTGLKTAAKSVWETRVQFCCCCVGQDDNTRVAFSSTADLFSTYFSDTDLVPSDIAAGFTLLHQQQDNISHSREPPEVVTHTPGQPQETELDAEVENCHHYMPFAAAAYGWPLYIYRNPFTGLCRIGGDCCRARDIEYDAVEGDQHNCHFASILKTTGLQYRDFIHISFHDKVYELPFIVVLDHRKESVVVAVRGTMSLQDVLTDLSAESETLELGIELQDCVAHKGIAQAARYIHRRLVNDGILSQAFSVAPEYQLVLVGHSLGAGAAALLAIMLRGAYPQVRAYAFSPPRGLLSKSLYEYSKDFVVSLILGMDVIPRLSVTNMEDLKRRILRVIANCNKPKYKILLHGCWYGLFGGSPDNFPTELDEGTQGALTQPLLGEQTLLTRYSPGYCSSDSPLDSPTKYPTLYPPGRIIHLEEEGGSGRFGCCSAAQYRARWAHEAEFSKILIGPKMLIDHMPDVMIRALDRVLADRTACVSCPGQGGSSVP

For this assay, the target named is Diacylglycerol lipase-beta (Mus musculus) (UniProt Q91WC9). The assay is described as follows: mouse DAGLb inhibitors by competitive ABPP, late-stage follow-up, biochemical, gel-based fluorescence, overexpressed mouse, set 2 (AID 602299). To be noted: HEK293T membrane overexpressed mouse DAGLb, at 10 µM, stronger effect = higher value. The method in brief:
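Material: membrane proteome of HEK293T cells transiently overexpressing mouse DAGLb; input: 0.3 mg/mL membrane protein; reagent: HT-01 probe, 1 µM; controls: DMSO-only high, gel background low; signal: reducing SDS-PAGE with in-gel fluorescence; times: 30 min compound pre-incubation then 30 min probe labeling, 37 °C; read-out basis: % inhibition from band optical density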
As usually defined, the inhibition is the drop in the measured response relative to a control, in per cent. For the molecule `COc1ccccc1-c1ccc(-c2cn(C(=O)N3CCCCC3c3ccccc3)nn2)cc1` (stereo not drawn), the inhibition is 64%. Take `O=C(N1CCCCC1CCc1ccccc1)n1cc(-c2ccc(-c3ccccc3)cc2)nn1` (stereo not drawn): the inhibition was 59%. As for `O=C(N1CCCCC1c1ccccc1)n1cc(-c2ccc(-c3ccccc3)cc2)nn1` (stereo not drawn), the figure is 50%; as for `COc1ccccc1-c1ccc(-c2cn(C(=O)N3CCC(Cc4ccccc4)CC3)nn2)cc1`, 98%. In the case of `COc1ccc(-c2ccc(-c3cn(C(=O)N4CCCCC4c4ccccc4)nn3)cc2)cc1` (stereo not drawn), the inhibition is 11% (inactive). With `COc1ccccc1-c1ccc(-c2cn(C(=O)N3CCCCC3CCc3ccccc3)nn2)cc1` (stereo not drawn), the inhibition was 69%. Consider `COc1ccccc1-c1ccc(-c2cn(C(=O)N3CCCC(Cc4ccccc4)C3)nn2)cc1` (stereo not drawn), for which the inhibition is 99%. As for `O=C(N1CCCCC1c1ccccc1)n1cc(C(O)(c2ccccc2)c2ccccc2)nn1` (stereo not drawn), the figure is 39% (inactive).

(Values after PubChem BioAssay AID602299 (The Scripps Research Institute Molecular Screening Center, 2012).)
